# Laboratory results: ChEMBL document CHEMBL1127325, “Potent gastrin-releasing peptide (GRP) antagonists derived from GRP (19-27) with a C-terminal DPro psi [CH2NH]Phe-NH2 and N-terminal aromatic residues” (J Med Chem, 1994)
# Where a SMILES comes first, the peptide text is derived from it. [ ]: non-standard residue; d: D form. The star is where a group is joined. ProΨ(CH2NH)PheNH2 = NC(=O)[C@H](Cc1ccccc1)NC[C@@H]1CCCN1*; dProψ(CH2NH)PheNH2 = NC(=O)[C@H](Cc1ccccc1)NC[C@H]1CCCN1*; X3 = NC(=O)[C@H](Cc1ccc(O)cc1)NC[C@H]1CCCN1*; Desaminotyrosyl = O=C(CCc1ccc(O)cc1)*; Hydrocinnamoyl = O=C(CCc1ccccc1)*; X9 = O=C(CCN1c2ccccc2Sc2ccccc21)*; X2 = O=C(Cc1ccccc1C(F)(F)F)*; Sar = CNCC(=O)O
# How the values were obtained:
# [1] = biological target: Gastrin-releasing peptide receptor (Mus musculus) (UniProt P21729); assay: Inhibition of 6 nM bombesin induced [3H]thymidine incorporation measured in swiss 3T3 cells using a mitogenicity assay; format: functional, cell-based
# Gastrin-releasing peptide receptor (Mus musculus), sequence (P21729 whole entry): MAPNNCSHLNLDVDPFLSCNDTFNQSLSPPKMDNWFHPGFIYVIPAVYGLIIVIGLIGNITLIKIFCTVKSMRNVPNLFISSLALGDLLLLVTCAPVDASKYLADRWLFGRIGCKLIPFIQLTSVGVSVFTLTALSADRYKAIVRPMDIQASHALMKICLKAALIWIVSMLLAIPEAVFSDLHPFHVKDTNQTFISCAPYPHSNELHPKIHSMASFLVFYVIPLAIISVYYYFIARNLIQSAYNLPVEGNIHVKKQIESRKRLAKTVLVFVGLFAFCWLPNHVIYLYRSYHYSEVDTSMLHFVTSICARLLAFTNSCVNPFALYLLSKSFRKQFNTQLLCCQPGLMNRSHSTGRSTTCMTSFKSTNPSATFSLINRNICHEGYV
# Procedure, shortened: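 Density-arrested quiescent Swiss 3T3 monolayers treated in triplicate with test peptide (generally log dilutions) plus 6 nM bombesin for 18 h, then pulsed 2 h with 0.5 µCi [3H]thymidine per well. Cells washed with cold PBS, fixed in methanol/acetic acid, solubilized, scintillation counted. IC50 ± SEM over replicate trials; na means no activity at 10^-4 M.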
# [2] = biological target: T1, Gastrin-releasing peptide receptor (Mus musculus, UniProt P21729); assay: Ability of peptide to inhibit binding of 10 pM [125I]gastrin releasing peptide to S-3T3 cell membrane.; format: cell-based
# T1 sequence (P21729 whole entry): as above
# Procedure, shortened: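 Swiss 3T3 membranes (10 µg protein) incubated in triplicate with 10 pM [125I]GRP(1-27) in HEPES-KOH pH 6.8 (20 mM) with EGTA, MgCl2, BSA and protease inhibitors, 60 min at 37 °C with shaking. Terminated by filtration through PEI-pretreated GF/B filters, gamma counted. Nonspecific binding taken with 10 nM unlabeled GRP(1-27). IC50 for half-maximal inhibition of specific binding by Hill plot analysis.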
# [3] = biological target: T1, Gastrin-releasing peptide receptor; assay: The ability of the peptide to inhibit the binding of 50 pM [125I]gastrin releasing peptide to intact S-3T3 cells; format: cell-based
# Procedure, shortened: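 Serially diluted peptides overlaid in triplicate on quiescent Swiss 3T3 monolayers (about 10^5 cells) with 50 pM [125I]GRP in maintenance medium, 30 min at 37 °C. Monolayers washed three times with chilled medium, solubilized, radioactivity counted. IC50 values reported.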
Structure (SMILES),Activity [1] [nM],IC50 [2] [nM],IC50 [3] [nM]
CC(C)[C@H](NC(=O)[C@H](C)NC(=O)[C@H](Cc1c[nH]c2ccccc12)NC(=O)[C@H](Cc1cnc[nH]1)NC(=O)c1cc2ccccc2cn1)C(=O)N[C@H](C)C(=O)N[C@@H](Cc1cnc[nH]1)C(=O)N1CCC[C@@H]1CN[C@@H](Cc1ccccc1)C(N)=O,–,0.57,–
CC(C)[C@H](NC(=O)[C@H](C)NC(=O)[C@H](Cc1c[nH]c2ccccc12)NC(=O)[C@H](Cc1cnc[nH]1)NC(=O)C1CCc2ccccc2C1)C(=O)N[C@H](C)C(=O)N[C@@H](Cc1cnc[nH]1)C(=O)N1CCC[C@@H]1CN[C@@H](Cc1ccccc1)C(N)=O (stereo partly specified),–,0.079,0.3
CC(C)[C@H](NC(=O)[C@H](C)NC(=O)[C@H](Cc1c[nH]c2ccccc12)NC(=O)[C@H](Cc1cnc[nH]1)NC(=O)C[C@@H](C)c1ccccc1)C(=O)N[C@H](C)C(=O)N[C@@H](Cc1cnc[nH]1)C(=O)N1CCC[C@@H]1CN[C@@H](Cc1ccccc1)C(N)=O,–,0.49,–
CC(C)[C@H](NC(=O)[C@H](C)NC(=O)[C@H](Cc1c[nH]c2ccccc12)NC(=O)[C@H](Cc1cnc[nH]1)NC(=O)CCc1cccc(C(F)(F)F)c1)C(=O)N[C@H](C)C(=O)N[C@@H](Cc1cnc[nH]1)C(=O)N1CCC[C@@H]1CN[C@@H](Cc1ccccc1)C(N)=O,–,0.16,10
CC(C)[C@H](NC(=O)[C@H](C)NC(=O)[C@H](Cc1c[nH]c2ccccc12)NC(=O)[C@H](Cc1cnc[nH]1)NC(=O)C[C@H](C)c1ccccc1)C(=O)N[C@H](C)C(=O)N[C@@H](Cc1cnc[nH]1)C(=O)N1CCC[C@@H]1CN[C@@H](Cc1ccccc1)C(N)=O,–,0.21,10
CC(C)[C@H](NC(=O)[C@H](C)NC(=O)[C@H](Cc1c[nH]c2ccccc12)NC(=O)[C@H](Cc1cnc[nH]1)NC(=O)c1cccc2ccccc12)C(=O)N[C@H](C)C(=O)N[C@@H](Cc1cnc[nH]1)C(=O)N1CCC[C@@H]1CN[C@@H](Cc1ccccc1)C(N)=O,–,0.05,0.001
CC(C)[C@H](NC(=O)[C@H](C)NC(=O)[C@H](Cc1c[nH]c2ccccc12)NC(=O)[C@H](Cc1cnc[nH]1)NC(=O)CCc1ccccc1)C(=O)N(C)CC(=O)N[C@@H](Cc1cnc[nH]1)C(=O)N1CCC[C@H]1CN[C@@H](Cc1ccccc1)C(N)=O (Hydrocinnamoyl-HWAV[Sar]H-{ProΨ(CH2NH)PheNH2}),–,21,0.1
CCCCC(NC[C@H]1CCCN1C(=O)[C@H](Cc1cccs1)NC(=O)[C@@H](C)NC(=O)[C@@H](NC(=O)[C@H](C)NC(=O)[C@H](Cc1c[nH]c2ccccc12)NC(=O)[C@H](Cc1c[nH]cn1)NC(=O)CCc1ccccc1)C(C)C)C(N)=O (stereo partly specified),300,–,–
CC(C)[C@H](NC(=O)[C@H](C)NC(=O)[C@H](Cc1c[nH]c2ccccc12)NC(=O)[C@H](Cc1cnc[nH]1)NC(=O)Cc1ccc(C(F)(F)F)cc1)C(=O)N[C@H](C)C(=O)N[C@@H](Cc1cnc[nH]1)C(=O)N1CCC[C@@H]1CN[C@@H](Cc1ccccc1)C(N)=O,–,3.7,–
CC(C)[C@H](NC(=O)[C@H](C)NC(=O)[C@H](Cc1c[nH]c2ccccc12)NC(=O)[C@H](Cc1cnc[nH]1)NC(=O)Cc1cccc(C(F)(F)F)c1)C(=O)N[C@H](C)C(=O)N[C@@H](Cc1cnc[nH]1)C(=O)N1CCC[C@@H]1CN[C@@H](Cc1ccccc1)C(N)=O,–,8.4,–
CC(C)[C@H](NC(=O)[C@H](C)NC(=O)[C@H](Cc1c[nH]c2ccccc12)NC(=O)[C@H](Cc1cnc[nH]1)NC(=O)CCc1ccccc1)C(=O)N[C@H](C)C(=O)N[C@@H](Cc1cnc[nH]1)C(=O)N1CCC[C@@H]1CN[C@H](Cc1ccc2ccccc2c1)C(N)=O,–,2,5
CC(C)[C@H](NC(=O)[C@H](C)NC(=O)[C@H](Cc1c[nH]c2ccccc12)NC(=O)[C@H](Cc1c[nH]cn1)NC(=O)CCN1c2ccccc2Sc2ccccc21)C(=O)N[C@H](C)C(=O)N[C@@H](Cc1c[nH]cn1)C(=O)N1CCC[C@@H]1CN[C@@H](Cc1ccccc1)C(N)=O (X9-HWAV[dA]H-{dProψ(CH2NH)PheNH2}),29,1.9,–

# Further lines, results first:
Activity [1] [nM],IC50 [2] [nM],IC50 [3] [nM],Structure (SMILES)
0.3,–,–,CC(C)[C@H](NC(=O)[C@H](C)NC(=O)[C@H](Cc1c[nH]c2ccccc12)NC(=O)[C@H](Cc1c[nH]cn1)NC(=O)c1cccc2ccccc12)C(=O)N[C@H](C)C(=O)N[C@@H](Cc1c[nH]cn1)C(=O)N1CCC[C@@H]1CN[C@@H](Cc1ccccc1)C(N)=O
47,> 10,–,CC(NC(=O)[C@@H](NC[C@H](C)NC(=O)[C@H](Cc1c[nH]c2ccccc12)NC(=O)[C@H](Cc1c[nH]cn1)NC(=O)CCc1ccccc1)C(C)C)C(=O)N[C@@H](Cc1c[nH]cn1)C(=O)N1CCC[C@H]1CN[C@@H](Cc1ccccc1)C(N)=O (stereo in doubt)
0.16,–,–,CC(C)[C@H](NC(=O)[C@H](C)NC(=O)[C@H](Cc1c[nH]c2ccccc12)NC(=O)[C@H](Cc1c[nH]cn1)NC(=O)C[C@H](C)c1ccccc1)C(=O)N[C@H](C)C(=O)N[C@@H](Cc1c[nH]cn1)C(=O)N1CCC[C@@H]1CN[C@@H](Cc1ccccc1)C(N)=O
0.43,–,–,CC(C)[C@H](NC(=O)[C@H](C)NC(=O)[C@H](Cc1c[nH]c2ccccc12)NC(=O)[C@H](Cc1c[nH]cn1)NC(=O)CCc1ccccc1)C(=O)N(C)CC(=O)N[C@@H](Cc1c[nH]cn1)C(=O)N1CCC[C@H]1CN[C@@H](Cc1ccccc1)C(N)=O (Hydrocinnamoyl-HWAV[Sar]H-{ProΨ(CH2NH)PheNH2})
330,12,–,CC(C)[C@H](NC(=O)[C@H](C)NC(=O)[C@H](Cc1c[nH]c2ccccc12)NC(=O)[C@H](Cc1c[nH]cn1)NC(=O)Cc1ccccc1C(F)(F)F)C(=O)N[C@H](C)C(=O)N[C@@H](Cc1c[nH]cn1)C(=O)N1CCC[C@@H]1CN[C@@H](Cc1ccccc1)C(N)=O (X2-HWAV[dA]H-{dProψ(CH2NH)PheNH2})
17,–,–,CC(C)[C@H](NC(=O)[C@H](C)NC(=O)[C@H](Cc1c[nH]c2ccccc12)NC(=O)[C@H](Cc1c[nH]cn1)NC(=O)C[C@@H](C)c1ccccc1)C(=O)N[C@H](C)C(=O)N[C@@H](Cc1c[nH]cn1)C(=O)N1CCC[C@@H]1CN[C@@H](Cc1ccccc1)C(N)=O
200,–,–,CC(C)[C@H](NC(=O)[C@H](C)NC(=O)[C@H](Cc1c[nH]c2ccccc12)NC(=O)[C@H](Cc1c[nH]cn1)NC(=O)Cc1ccc(C(F)(F)F)cc1)C(=O)N[C@H](C)C(=O)N[C@@H](Cc1c[nH]cn1)C(=O)N1CCC[C@@H]1CN[C@@H](Cc1ccccc1)C(N)=O
0.16,–,–,CC(C)[C@H](NC(=O)[C@H](C)NC(=O)[C@H](Cc1c[nH]c2ccccc12)NC(=O)[C@H](Cc1c[nH]cn1)NC(=O)CCc1ccc(O)cc1)C(=O)N[C@H](C)C(=O)N[C@@H](Cc1c[nH]cn1)C(=O)N1CCC[C@@H]1CN[C@@H](Cc1ccccc1)C(N)=O (Desaminotyrosyl-HWAV[dA]H-{dProψ(CH2NH)PheNH2})
430,0.75,–,CC(NC(=O)[C@H](Cc1csc2ccccc12)NC(=O)[C@H](Cc1c[nH]cn1)NC(=O)CCc1ccccc1)C(=O)N[C@H](C(=O)NC(C)C(=O)N[C@@H](Cc1c[nH]cn1)C(=O)N1CCC[C@@H]1CN[C@@H](Cc1ccccc1)C(N)=O)C(C)C (stereo in doubt)
10,0.33,–,CC(C)[C@H](NC(=O)[C@H](C)NC(=O)[C@H](Cc1c[nH]c2ccccc12)NC(=O)[C@H](Cc1c[nH]cn1)NC(=O)CCc1ccccc1)C(=O)N[C@H](C)C(=O)N[C@@H](Cc1c[nH]cn1)C(=O)N1CCC[C@@H]1CN[C@@H](Cc1ccc(O)cc1)C(N)=O (Hydrocinnamoyl-HWAV[dA]H-X3)
0.35,–,–,CC(C)[C@H](NC(=O)[C@H](C)NC(=O)[C@H](Cc1c[nH]c2ccccc12)NC(=O)[C@H](Cc1c[nH]cn1)NC(=O)CCc1cccc(C(F)(F)F)c1)C(=O)N[C@H](C)C(=O)N[C@@H](Cc1c[nH]cn1)C(=O)N1CCC[C@@H]1CN[C@@H](Cc1ccccc1)C(N)=O
–,0.038,–,CC(C)[C@H](NC(=O)[C@H](C)NC(=O)[C@H](Cc1c[nH]c2ccccc12)NC(=O)[C@H](Cc1c[nH]cn1)NC(=O)CCc1ccccc1)C(=O)N[C@H](C)C(=O)N[C@@H](Cc1c[nH]cn1)C(=O)N1CCC[C@@H]1CNC(Cc1ccccc1)C(N)=O (stereo in doubt)
4,–,–,CC(C)[C@H](NC(=O)[C@H](C)NC(=O)[C@H](Cc1c[nH]c2ccccc12)NC(=O)[C@H](Cc1c[nH]cn1)NC(=O)C1CCc2ccccc2C1)C(=O)N[C@H](C)C(=O)N[C@@H](Cc1c[nH]cn1)C(=O)N1CCC[C@@H]1CN[C@@H](Cc1ccccc1)C(N)=O (stereo partly specified)
40,–,–,CC(C)[C@H](NC(=O)[C@H](C)NC(=O)[C@H](Cc1c[nH]c2ccccc12)NC(=O)[C@H](Cc1c[nH]cn1)NC(=O)CCc1ccccc1)C(=O)N[C@H](C)C(=O)N[C@@H](Cc1c[nH]cn1)C(=O)N1CCC[C@@H]1CN[C@@H](Cc1ccc2ccccc2c1)C(N)=O
260,–,–,CC(C)[C@H](NC(=O)[C@H](C)NC(=O)[C@H](Cc1c[nH]c2ccccc12)NC(=O)[C@H](Cc1c[nH]cn1)NC(=O)Cc1cccc(C(F)(F)F)c1)C(=O)N[C@H](C)C(=O)N[C@@H](Cc1c[nH]cn1)C(=O)N1CCC[C@@H]1CN[C@@H](Cc1ccccc1)C(N)=O
45,7.7,–,CC(C)[C@H](NC(=O)[C@H](C)NC(=O)[C@H](Cc1c[nH]c2ccccc12)NC(=O)[C@H](Cc1c[nH]cn1)NC(=O)[C@@H](N)Cc1ccc2ccccc2c1)C(=O)N[C@H](C)C(=O)N[C@@H](Cc1c[nH]cn1)C(=O)N1CCC[C@@H]1CN[C@@H](Cc1ccccc1)C(N)=O
4,–,–,CC(C)[C@H](NC(=O)[C@H](C)NC(=O)[C@H](Cc1c[nH]c2ccccc12)NC(=O)[C@H](Cc1c[nH]cn1)NC(=O)c1cc2ccccc2cn1)C(=O)N[C@H](C)C(=O)N[C@@H](Cc1c[nH]cn1)C(=O)N1CCC[C@@H]1CN[C@@H](Cc1ccccc1)C(N)=O
